{"source": "ChEMBL document CHEMBL4024754", "about": "“Development of Potent, Protease-Resistant Agonists of the Parathyroid Hormone Receptor with Broad β Residue Distribution” (J Med Chem, 2017)", "format_in_all_cases": "functional, cell-based", "key": {"[1]": {"biological_target": "T1, Parathyroid hormone/parathyroid hormone-related peptide receptor (Homo sapiens, UniProt Q03431)", "T1 sequence (Q03431 whole entry)": "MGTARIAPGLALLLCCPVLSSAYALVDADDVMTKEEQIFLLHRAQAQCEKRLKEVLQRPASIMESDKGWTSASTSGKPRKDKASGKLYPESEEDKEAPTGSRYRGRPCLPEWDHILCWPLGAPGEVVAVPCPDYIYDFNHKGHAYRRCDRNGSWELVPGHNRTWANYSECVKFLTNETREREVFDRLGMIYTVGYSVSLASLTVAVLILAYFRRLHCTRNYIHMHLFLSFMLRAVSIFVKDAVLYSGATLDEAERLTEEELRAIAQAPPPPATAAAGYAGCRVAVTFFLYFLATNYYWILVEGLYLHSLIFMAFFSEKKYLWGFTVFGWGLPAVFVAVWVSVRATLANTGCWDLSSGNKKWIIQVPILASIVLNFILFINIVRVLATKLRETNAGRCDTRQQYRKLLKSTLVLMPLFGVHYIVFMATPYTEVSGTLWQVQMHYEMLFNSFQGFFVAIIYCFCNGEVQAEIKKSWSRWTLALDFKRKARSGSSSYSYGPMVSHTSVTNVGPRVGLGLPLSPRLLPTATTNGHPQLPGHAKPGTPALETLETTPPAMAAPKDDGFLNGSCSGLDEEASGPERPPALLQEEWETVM", "assay": "Agonist activity at human PTH1 receptor expressed in human GP2.3 cells assessed as induction of cAMP after 12 to 20 mins by luciferase reporter gene assay"}, "[2]": {"biological_target": "T2, Parathyroid hormone/parathyroid hormone-related peptide receptor (Homo sapiens) (UniProt Q03431)", "T2 sequence (whole entry)": "T1 sequence (Q03431 whole entry)", "assay": "Agonist activity at extracellular domain truncate human PTH1 receptor expressed in GD5 cells assessed as induction of cAMP after 12 to 20 mins by luciferase reporter gene assay", "procedure,_shortened": "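HEK293-derived lines stably expressing Glosensor cAMP reporter plus full-length human PTHR1 (GP2.3) or ECD-truncated PTHR1 (GD5). Confluent monolayers preincubated at room temperature in CO2-independent medium with 0.5 mM D-luciferin until baseline stable (30 min), then varied agonist concentrations added. Maximal luminescence (12−20 min) used for sigmoidal variable-slope fits.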"}, "[3]": {"biological_target": "T2, Parathyroid hormone/parathyroid hormone-related peptide receptor (Homo sapiens)", "assay": "Agonist activity at human PTH1 receptor expressed in human GP2.3 cells assessed as induction of cAMP after 12 to 20 mins by luciferase reporter gene assay relative to PTH(1 to 34 residues)-NH2"}}, "note": "Active and inactive are the calls of the source. The calls are words filed in the database; no cut-off is given here."}
{"smiles": "CC[C@H](C)[C@H](NC(=O)[C@H]1CCC[C@@H]1NC(=O)[C@H](CO)NC(=O)[C@@H](NC(=O)[C@@H](N)CO)C(C)C)C(=O)N[C@@H](CCC(N)=O)C(=O)N[C@@H](CC(C)C)C(=O)N[C@@H](CCSC)C(=O)N[C@@H](Cc1cnc[nH]1)C(=O)N[C@@H](CC(N)=O)C(=O)N[C@@H](CC(C)C)C(=O)NCC(=O)N[C@@H](CCCCN)C(=O)N[C@@H](Cc1cnc[nH]1)C(=O)N[C@@H](CC(C)C)C(=O)N[C@@H](CC(N)=O)C(=O)N[C@@H](CO)C(=O)N[C@@H](CCSC)C(=O)N[C@@H](CCC(=O)O)C(=O)N[C@@H](CCCNC(=N)N)C(=O)N[C@H](C(=O)N[C@@H](CCC(=O)O)C(=O)N[C@@H](Cc1c[nH]c2ccccc12)C(=O)N[C@@H](CC(C)C)C(=O)N[C@@H](CCCNC(=N)N)C(=O)N[C@@H](CCCCN)C(=O)N[C@@H](CCCCN)C(=O)N[C@@H](CC(C)C)C(=O)N[C@@H](CCC(N)=O)C(=O)N[C@@H](CC(=O)O)C(=O)N[C@H](C(=O)N[C@@H](Cc1cnc[nH]1)C(=O)N[C@@H](CC(N)=O)C(=O)N[C@@H](Cc1ccccc1)C(N)=O)C(C)C)C(C)C", "values": [{"measurement": "EC50", "setting": "[1]", "value": "Not Active"}, {"measurement": "Activity", "setting": "[2]", "value": "Active"}]}
{"smiles": "CC[C@H](C)[C@H](NC(=O)[C@H](CCC(=O)O)NC(=O)[C@H](CO)NC(=O)[C@@H](NC(=O)[C@@H](N)CO)C(C)C)C(=O)N[C@@H](CCC(N)=O)CC(=O)N[C@@H](CC(C)C)C(=O)N[C@@H](CCSC)C(=O)N[C@@H](Cc1cnc[nH]1)C(=O)N[C@@H](CC(N)=O)C(=O)N[C@@H](CC(C)C)C(=O)NCC(=O)N[C@@H](CCCCN)C(=O)N[C@@H](Cc1cnc[nH]1)C(=O)N[C@@H](CC(C)C)C(=O)N[C@@H](CC(N)=O)C(=O)N[C@@H](CO)C(=O)N[C@@H](CCSC)C(=O)N[C@@H](CCC(=O)O)C(=O)N[C@@H](CCCNC(=N)N)C(=O)N[C@H](C(=O)N[C@@H](CCC(=O)O)C(=O)N[C@@H](Cc1c[nH]c2ccccc12)C(=O)N[C@@H](CC(C)C)C(=O)N[C@@H](CCCNC(=N)N)C(=O)N[C@@H](CCCCN)C(=O)N[C@@H](CCCCN)C(=O)N[C@@H](CC(C)C)C(=O)N[C@@H](CCC(N)=O)C(=O)N[C@@H](CC(=O)O)C(=O)N[C@H](C(=O)N[C@@H](Cc1cnc[nH]1)C(=O)N[C@@H](CC(N)=O)C(=O)N[C@@H](Cc1ccccc1)C(N)=O)C(C)C)C(C)C", "values": [{"measurement": "fold change (FC)", "setting": "[3]", "value": 160}, {"measurement": "Activity", "setting": "[2]", "value": "Active"}]}
{"smiles": "CC[C@H](C)[C@H](NC(=O)[C@H](CCC(=O)O)NC(=O)[C@H](CO)NC(=O)[C@@H](NC(=O)[C@@H](N)CO)C(C)C)C(=O)N[C@@H](CCC(N)=O)C(=O)N[C@@H](CC(C)C)C(=O)N[C@@H](CCSC)C(=O)N[C@H]1CNC[C@@H]1C(=O)N[C@@H](CC(N)=O)C(=O)N[C@@H](CC(C)C)C(=O)NCC(=O)N[C@@H](CCCCN)C(=O)N[C@@H](Cc1cnc[nH]1)C(=O)N[C@@H](CC(C)C)C(=O)N[C@@H](CC(N)=O)C(=O)N[C@@H](CO)C(=O)N[C@@H](CCSC)C(=O)N[C@@H](CCC(=O)O)C(=O)N[C@@H](CCCNC(=N)N)C(=O)N[C@H](C(=O)N[C@@H](CCC(=O)O)C(=O)N[C@@H](Cc1c[nH]c2ccccc12)C(=O)N[C@@H](CC(C)C)C(=O)N[C@@H](CCCNC(=N)N)C(=O)N[C@@H](CCCCN)C(=O)N[C@@H](CCCCN)C(=O)N[C@@H](CC(C)C)C(=O)N[C@@H](CCC(N)=O)C(=O)N[C@@H](CC(=O)O)C(=O)N[C@H](C(=O)N[C@@H](Cc1cnc[nH]1)C(=O)N[C@@H](CC(N)=O)C(=O)N[C@@H](Cc1ccccc1)C(N)=O)C(C)C)C(C)C", "values": [{"measurement": "EC50", "setting": "[1]", "value": "Not Active"}, {"measurement": "Activity", "setting": "[2]", "value": "Active"}]}
{"smiles": "CC[C@H](C)[C@H](NC(=O)[C@H](CCC(=O)O)NC(=O)C[C@H](CO)NC(=O)[C@@H](NC(=O)[C@@H](N)CO)C(C)C)C(=O)N[C@@H](CCC(N)=O)C(=O)N[C@@H](CC(C)C)C(=O)N[C@@H](CCSC)C(=O)N[C@@H](Cc1cnc[nH]1)C(=O)N[C@@H](CC(N)=O)C(=O)N[C@@H](CC(C)C)C(=O)NCC(=O)N[C@@H](CCCCN)C(=O)N[C@@H](Cc1cnc[nH]1)C(=O)N[C@@H](CC(C)C)C(=O)N[C@@H](CC(N)=O)C(=O)N[C@@H](CO)C(=O)N[C@@H](CCSC)C(=O)N[C@@H](CCC(=O)O)C(=O)N[C@@H](CCCNC(=N)N)C(=O)N[C@H](C(=O)N[C@@H](CCC(=O)O)C(=O)N[C@@H](Cc1c[nH]c2ccccc12)C(=O)N[C@@H](CC(C)C)C(=O)N[C@@H](CCCNC(=N)N)C(=O)N[C@@H](CCCCN)C(=O)N[C@@H](CCCCN)C(=O)N[C@@H](CC(C)C)C(=O)N[C@@H](CCC(N)=O)C(=O)N[C@@H](CC(=O)O)C(=O)N[C@H](C(=O)N[C@@H](Cc1cnc[nH]1)C(=O)N[C@@H](CC(N)=O)C(=O)N[C@@H](Cc1ccccc1)C(N)=O)C(C)C)C(C)C", "values": [{"measurement": "fold change (FC)", "setting": "[3]", "value": 55}, {"measurement": "Activity", "setting": "[2]", "value": "Active"}]}
{"smiles": "CC[C@H](C)[C@H](NC(=O)C[C@@H](CCC(=O)O)NC(=O)[C@H](CO)NC(=O)[C@@H](NC(=O)[C@@H](N)CO)C(C)C)C(=O)N[C@@H](CCC(N)=O)C(=O)N[C@@H](CC(C)C)C(=O)N[C@@H](CCSC)C(=O)N[C@@H](Cc1cnc[nH]1)C(=O)N[C@@H](CC(N)=O)C(=O)N[C@@H](CC(C)C)C(=O)NCC(=O)N[C@@H](CCCCN)C(=O)N[C@@H](Cc1cnc[nH]1)C(=O)N[C@@H](CC(C)C)C(=O)N[C@@H](CC(N)=O)C(=O)N[C@@H](CO)C(=O)N[C@@H](CCSC)C(=O)N[C@@H](CCC(=O)O)C(=O)N[C@@H](CCCNC(=N)N)C(=O)N[C@H](C(=O)N[C@@H](CCC(=O)O)C(=O)N[C@@H](Cc1c[nH]c2ccccc12)C(=O)N[C@@H](CC(C)C)C(=O)N[C@@H](CCCNC(=N)N)C(=O)N[C@@H](CCCCN)C(=O)N[C@@H](CCCCN)C(=O)N[C@@H](CC(C)C)C(=O)N[C@@H](CCC(N)=O)C(=O)N[C@@H](CC(=O)O)C(=O)N[C@H](C(=O)N[C@@H](Cc1cnc[nH]1)C(=O)N[C@@H](CC(N)=O)C(=O)N[C@@H](Cc1ccccc1)C(N)=O)C(C)C)C(C)C", "values": [{"measurement": "fold change (FC)", "setting": "[3]", "value": 108}, {"measurement": "Activity", "setting": "[2]", "value": "Active"}]}
{"smiles": "CC[C@H](C)[C@@H](CC(=O)N[C@@H](CCC(N)=O)C(=O)N[C@@H](CC(C)C)C(=O)N[C@@H](CCSC)C(=O)N[C@@H](Cc1cnc[nH]1)C(=O)N[C@@H](CC(N)=O)C(=O)N[C@@H](CC(C)C)C(=O)NCC(=O)N[C@@H](CCCCN)C(=O)N[C@@H](Cc1cnc[nH]1)C(=O)N[C@@H](CC(C)C)C(=O)N[C@@H](CC(N)=O)C(=O)N[C@@H](CO)C(=O)N[C@@H](CCSC)C(=O)N[C@@H](CCC(=O)O)C(=O)N[C@@H](CCCNC(=N)N)C(=O)N[C@H](C(=O)N[C@@H](CCC(=O)O)C(=O)N[C@@H](Cc1c[nH]c2ccccc12)C(=O)N[C@@H](CC(C)C)C(=O)N[C@@H](CCCNC(=N)N)C(=O)N[C@@H](CCCCN)C(=O)N[C@@H](CCCCN)C(=O)N[C@@H](CC(C)C)C(=O)N[C@@H](CCC(N)=O)C(=O)N[C@@H](CC(=O)O)C(=O)N[C@H](C(=O)N[C@@H](Cc1cnc[nH]1)C(=O)N[C@@H](CC(N)=O)C(=O)N[C@@H](Cc1ccccc1)C(N)=O)C(C)C)C(C)C)NC(=O)[C@H](CCC(=O)O)NC(=O)[C@H](CO)NC(=O)[C@@H](NC(=O)[C@@H](N)CO)C(C)C", "values": [{"measurement": "fold change (FC)", "setting": "[3]", "value": 28}, {"measurement": "Activity", "setting": "[2]", "value": "Active"}]}
{"smiles": "CC[C@H](C)[C@H](NC(=O)[C@H](CCC(=O)O)NC(=O)[C@H](CO)NC(=O)[C@@H](NC(=O)[C@@H](N)CO)C(C)C)C(=O)N[C@@H](CCC(N)=O)C(=O)N[C@@H](CC(C)C)C(=O)N[C@@H](CCSC)CC(=O)N[C@@H](Cc1cnc[nH]1)C(=O)N[C@@H](CC(N)=O)C(=O)N[C@@H](CC(C)C)C(=O)NCC(=O)N[C@@H](CCCCN)C(=O)N[C@@H](Cc1cnc[nH]1)C(=O)N[C@@H](CC(C)C)C(=O)N[C@@H](CC(N)=O)C(=O)N[C@@H](CO)C(=O)N[C@@H](CCSC)C(=O)N[C@@H](CCC(=O)O)C(=O)N[C@@H](CCCNC(=N)N)C(=O)N[C@H](C(=O)N[C@@H](CCC(=O)O)C(=O)N[C@@H](Cc1c[nH]c2ccccc12)C(=O)N[C@@H](CC(C)C)C(=O)N[C@@H](CCCNC(=N)N)C(=O)N[C@@H](CCCCN)C(=O)N[C@@H](CCCCN)C(=O)N[C@@H](CC(C)C)C(=O)N[C@@H](CCC(N)=O)C(=O)N[C@@H](CC(=O)O)C(=O)N[C@H](C(=O)N[C@@H](Cc1cnc[nH]1)C(=O)N[C@@H](CC(N)=O)C(=O)N[C@@H](Cc1ccccc1)C(N)=O)C(C)C)C(C)C", "values": [{"measurement": "fold change (FC)", "setting": "[3]", "value": 205}, {"measurement": "Activity", "setting": "[2]", "value": "Active"}]}
